Results: ChEMBL document CHEMBL4145444, “Investigating the structure-activity relationships of N'-[(5-nitrofuran-2-yl) methylene] substituted hydrazides against Trypanosoma cruzi to design novel active compounds” (Eur J Med Chem, 2018)

Tests used:
[1] = Cytotoxicity against human U2OS cells assessed as reduction in cell viability; format: cell-based
Trypanosoma cruzi [2] = experiment: Antitrypanosomal activity against Trypanosoma cruzi Colombiana Tc1 epimastigotes measured after 72 hrs; format: functional, organism-based; settings: for IC50: Trypanosoma cruzi, Colombiana, 72 h
Method in brief: (§1)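 Exponentially growing epimastigotes (1.0*10^7 parasites/mL) cultured in LIT-FCS medium with compound from 0.4 to 300.0 µM, added from DMSO stock (DMSO ≤1.0%), 72 h at 28 °C. Viable parasites read by absorbance at 562 nm. PGI computed against untreated culture after subtracting compound/medium blanks. IC50 from sigmoid dose-response fit using at least six concentrations. Triplicates, at least two independent experiments.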

Trypanosoma cruzi [3] = experiment: Antitrypanosomal activity against Trypanosoma cruzi Y Tc2 amastigotes infected in human U2OS cells up to 200 uM after 72 hrs by Draq5 staining based HCS analysis relative to control; format: functional
Method in brief: (§2)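 U2OS cells (700/well, high-glucose DME, 10% FBS) seeded and incubated 24 h. Then infected with 2,800 Y-strain trypomastigotes harvested from LLC-MK2 cells. On day 3, 14-point 2-fold dilutions added, top 200 μM, 1% DMSO, 72 h. Fixed in 4% PFA, Draq5 stained, imaged at 20x. Infection ratio normalized to DMSO-mock infected and uninfected controls. IC50 by sigmoidal variable-slope fit. Doublets, duplicate experiments.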

Trypanosoma cruzi [4] = experiment: Antitrypanosomal activity against Trypanosoma cruzi Y Tc2 amastigotes infected in human U2OS cells after 72 hrs by Draq5 staining based HCS analysis; format: functional, organism-based; method in brief: as §2
Trypanosoma cruzi [5] = experiment: Antitrypanosomal activity Trypanosoma cruzi Y Tc2 epimastigotes measured after 72 hrs; format: functional, organism-based; settings: for IC50: Trypanosoma cruzi, Y, 72 h; method in brief: as §1
Trypanosoma cruzi [6] = experiment: Antitrypanosomal activity against Trypanosoma cruzi Silvio X10 cl1 Tc1 epimastigotes measured after 72 hrs; format: functional, organism-based; settings: for IC50: Trypanosoma cruzi, Silvio X10 cl1, 72 h
Method in brief: (§3)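 Exponentially growing epimastigotes (1.0*10^7 parasites/mL) cultured in LIT-FCS medium with compound from 0.4 to 300.0 µM, added from DMSO stock (DMSO ≤1.0%), 72 h at 28 °C. PGI computed against untreated culture after subtracting compound/medium blanks. IC50 from sigmoid dose-response fit using at least six concentrations. Triplicates, at least two independent experiments.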

Trypanosoma cruzi [7] = experiment: Antitrypanosomal activity Trypanosoma cruzi Bug 2149 cl10 Tc5 epimastigotes measured after 72 hrs; format: functional, organism-based; settings: for IC50: Trypanosoma cruzi, Bug 2149 cl10, CL1-0, 72 h; method in brief: as §3
[8] = Selectivity index, ratio of CC50 for cytotoxicity against human U2OS cells to IC50 for Trypanosoma cruzi Y Tc2 amastigotes infected in human U2OS cells; format: toxicity, cell-based; settings: read-out: Ratio CC50/IC50
Method in brief: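 Ratio of U2OS CC50 to Y-strain amastigote IC50, both from the same 72 h Draq5-stained HCS assay in infected U2OS cells (2-fold series up to 200 μM, 1% DMSO).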

Row | SMILES | CC50 [1] [µM] | IC50 (Trypanosoma cruzi [2]) [µM] | Emax (Trypanosoma cruzi [3]) [%] | IC50 (Trypanosoma cruzi [4]) [µM] | log1/IC50 (Trypanosoma cruzi [2]) | log1/IC50 (Trypanosoma cruzi [5]) | IC50 (Trypanosoma cruzi [5]) [µM] | log1/IC50 (Trypanosoma cruzi [6]) | IC50 (Trypanosoma cruzi [6]) [µM] | log1/IC50 (Trypanosoma cruzi [7]) | IC50 (Trypanosoma cruzi [7]) [µM] | selectivity ratio [8]
1 | O=C(Cn1ccnc1[N+](=O)[O-])NCc1ccccc1 [BENZNIDAZOLE] | > 200 | 47.9 | 85.2 | 64.3 | – | – | – | – | – | – | – | –
2 | Cc1cccc(C(=O)N/N=C/c2ccc([N+](=O)[O-])o2)c1 | – | 8.53 | – | – | 5.07 | – | – | – | – | – | – | –
3 | CCCc1ccc(C(=O)N/N=C/c2ccc([N+](=O)[O-])o2)cc1 | – | 7.25 | – | – | 5.14 | – | – | – | – | – | – | –
4 | COc1ccc(C(=O)N/N=C/c2ccc([N+](=O)[O-])o2)cc1OC | – | 26.6 | – | – | 4.58 | 4.85 | 14.2 | 4.56 | 27.3 | 4.76 | 17.2 | –
5 | O=C(N/N=C/c1ccc([N+](=O)[O-])o1)c1cccc(C(F)(F)F)c1 | – | 9.98 | – | – | 5 | 4.98 | 10.6 | 4.59 | 25.5 | 4.84 | 14.6 | –
6 | O=C(N/N=C/c1ccc([N+](=O)[O-])o1)C1CCCC1 | – | 9.67 | – | – | 5.01 | – | – | – | – | – | – | –
7 | O=C(N/N=C/c1ccc([N+](=O)[O-])o1)c1cccs1 | 57.2 | 15.1 | 94.5 | 1.06 | 4.82 | 5.26 | 5.51 | 4.89 | 12.8 | 5.16 | 6.87 | 53.9
8 | CC(C)(C)c1ccc(C(=O)N/N=C/c2ccc([N+](=O)[O-])o2)cc1 | > 200 | 6.1 | 98.4 | 1.43 | 5.21 | – | – | – | – | – | – | > 140
9 | O=C(N/N=C/c1ccc([N+](=O)[O-])o1)C1CCCCC1 | 25.4 | 10.2 | 119 | 2.9 | 4.99 | – | – | – | – | – | – | 8.77
10 | O=C(N/N=C/c1ccc([N+](=O)[O-])o1)c1ccccc1 | – | 11.3 | – | – | 4.95 | – | – | – | – | – | – | –
11 | CCCOc1ccc(C(=O)N/N=C/c2ccc([N+](=O)[O-])o2)cc1 | – | 5.26 | – | – | 5.28 | – | – | – | – | – | – | –
12 | CCOc1ccc(C(=O)N/N=C/c2ccc([N+](=O)[O-])o2)cc1 | – | 11.6 | – | – | 4.94 | 5.01 | 9.74 | 4.86 | 13.8 | 5.2 | 6.26 | –
13 | CN(C)c1ccc(C(=O)N/N=C/c2ccc([N+](=O)[O-])o2)cc1 | – | 85.5 | – | – | 4.07 | – | – | – | – | – | – | –
14 | O=C(N/N=C/c1ccc([N+](=O)[O-])o1)c1ccc2ccccc2c1 | 64.2 | 7.58 | 97 | 1.87 | 5.12 | 5.15 | 7.15 | 5.02 | 9.59 | 5 | 9.9 | 34.3
15 | O=C(N/N=C/c1ccc([N+](=O)[O-])o1)c1cccc([N+](=O)[O-])c1 | – | 40.6 | – | – | 4.39 | 4.36 | 44.1 | 4.28 | 52.3 | 4.52 | 30.4 | –
16 | CCCCCCCCC(=O)N/N=C/c1ccc([N+](=O)[O-])o1 | – | 8.07 | – | – | 5.09 | – | – | – | – | – | – | –

Row | SMILES | CC50 [1] [µM] | IC50 (Trypanosoma cruzi [2]) [µM] | Emax (Trypanosoma cruzi [3]) [%] | IC50 (Trypanosoma cruzi [4]) [µM] | log1/IC50 (Trypanosoma cruzi [2]) | log1/IC50 (Trypanosoma cruzi [5]) | IC50 (Trypanosoma cruzi [5]) [µM] | log1/IC50 (Trypanosoma cruzi [6]) | IC50 (Trypanosoma cruzi [6]) [µM] | log1/IC50 (Trypanosoma cruzi [7]) | IC50 (Trypanosoma cruzi [7]) [µM] | selectivity ratio [8]
17 | CCCCc1ccc(C(=O)N/N=C/c2ccc([N+](=O)[O-])o2)cc1 | 19.6 | 2.45 | 115 | 1.33 | 5.61 | 5.51 | – | 5.32 | – | 5.33 | – | 14.7
18 | CC(C)c1ccc(C(=O)N/N=C/c2ccc([N+](=O)[O-])o2)cc1 | – | – | – | – | 5.22 | – | – | – | – | – | – | –
19 | CCCCCC(=O)N/N=C/c1ccc([N+](=O)[O-])o1 | 19.3 | 7.58 | 115 | 2.61 | 5.12 | – | – | – | – | – | – | 7.39
20 | CC(=O)N/N=C/c1ccc([N+](=O)[O-])o1 [NIHYDRAZONE] | 39.2 | 9.52 | 98.7 | 4.62 | 5.02 | – | – | – | – | – | – | 8.49
21 | Cc1ccc(C(=O)N/N=C/c2ccc([N+](=O)[O-])o2)cc1 | – | 11.9 | – | – | 4.92 | – | – | – | – | – | – | –
22 | O=C(N/N=C/c1ccc([N+](=O)[O-])o1)c1ccc(Cl)cc1 | – | 8.64 | – | – | 5.06 | – | – | – | – | – | – | –
23 | CCc1ccc(C(=O)N/N=C/c2ccc([N+](=O)[O-])o2)cc1 | – | 6.55 | – | – | 5.18 | 5.04 | 9.11 | 4.91 | 12.3 | 5.02 | 9.53 | –
24 | CC(C)(C)OC(=O)N/N=C/c1ccc([N+](=O)[O-])o1 | – | 7.41 | – | – | 5.13 | – | – | – | – | – | – | –
25 | N#CCC(=O)N/N=C/c1ccc([N+](=O)[O-])o1 | – | 60.6 | – | – | 4.22 | 4.09 | 80.2 | 4.39 | 40.5 | 4.56 | 27.4 | –
26 | N#Cc1ccc(C(=O)N/N=C/c2ccc([N+](=O)[O-])o2)cc1 | 21.4 | 20.2 | 95.5 | 1.77 | 4.69 | – | – | – | – | – | – | 12.1
27 | Cc1nnsc1C(=O)N/N=C/c1ccc([N+](=O)[O-])o1 | – | 14.2 | – | – | 4.85 | 4.76 | 17.3 | 4.47 | 34.1 | 4.73 | 18.7 | –
28 | O=C(N/N=C/c1ccc([N+](=O)[O-])o1)c1ccco1 | – | 13.1 | – | – | 4.88 | 4.6 | 24.9 | 4.75 | 17.9 | 5 | 9.99 | –
29 | O=C(Cc1ccccc1)N/N=C/c1ccc([N+](=O)[O-])o1 | – | 10.1 | – | – | 5 | – | – | – | – | – | – | –
30 | O=C(N/N=C/c1ccc([N+](=O)[O-])o1)c1ccccc1Oc1ccccc1 | – | 5.79 | – | – | 5.24 | – | – | – | – | – | – | –
31 | COc1ccc(C(=O)N/N=C/c2ccc([N+](=O)[O-])o2)cc1 | – | 8.08 | – | – | 5.09 | – | – | – | – | – | – | –
